Square brackets hold non-standard residues; d marks the D form. Peptide text beside a SMILES is read from it. * marks the point of attachment. Dmt = Cc1cc(O)cc(C)c1C[C@H](N)C(=O)O; Tic = O=C(O)[C@@H]1Cc2ccccc2CN1; Cbz = O=C(OCc1ccccc1)*
How the values were obtained:
[1] = biological target: Delta-type opioid receptor (Rattus norvegicus, UniProt P33533); experiment: Displacement of [3H]deltorphin2 from delta opioid receptor in Sprague-Dawley rat brain P2 synaptosomal membrane
Outline: (§1)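 Competition binding on rat brain P2 synaptosomes, preincubated to strip endogenous opioids and stored at −80 °C in buffered 20% glycerol. Equilibrium 2.5 h at 23 °C. Separation on GFC filters presoaked in 0.1% polyethylenimine, washed three times with ice-cold buffered BSA. Duplicates, five to eight doses, 3–5 independent membrane preparations; Ki by Cheng-Prusoff, mean ± SE.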

[2] = biological target: Mu-type opioid receptor (Rattus norvegicus, UniProt P33535); experiment: Displacement of [3H]DAMGO from mu opioid receptor in Sprague-Dawley rat brain P2 synaptosomal membrane; outline: as §1
Chain of Mu-type opioid receptor (Rattus norvegicus, UniProt P33535) (P33535 whole entry): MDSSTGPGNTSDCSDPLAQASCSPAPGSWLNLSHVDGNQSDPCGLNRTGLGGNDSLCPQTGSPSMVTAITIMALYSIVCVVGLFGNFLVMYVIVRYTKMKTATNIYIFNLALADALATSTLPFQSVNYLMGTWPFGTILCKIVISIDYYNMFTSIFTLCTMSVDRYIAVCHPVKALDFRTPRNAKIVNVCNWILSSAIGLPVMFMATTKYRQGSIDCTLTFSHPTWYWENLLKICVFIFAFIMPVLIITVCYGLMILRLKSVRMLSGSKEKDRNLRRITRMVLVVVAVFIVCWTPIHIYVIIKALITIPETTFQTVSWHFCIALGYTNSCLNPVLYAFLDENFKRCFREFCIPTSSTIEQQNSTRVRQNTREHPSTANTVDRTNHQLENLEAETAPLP

[3] = species: Rattus norvegicus; experiment: Ratio of Ki for mu opioid receptor to delta opioid receptor in Sprague-Dawley rat brain P2 synaptosomal membrane
Outline: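 Ratio of Ki values from rat brain P2 synaptosome competition binding (2.5 h, 23 °C, equilibrium; filtration on polyethylenimine-treated GFC filters). Ki by Cheng-Prusoff from duplicate assays at five to eight doses, 3–5 independent preparations.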

[4] = biological target: Mu-type opioid receptor (Cavia porcellus, UniProt P97266); experiment: Agonist activity at mu opioid receptor in Hartley guinea pig assessed as inhibition of electrically evoked-contraction; assay type: functional
Chain of Mu-type opioid receptor (Cavia porcellus, UniProt P97266) (P97266 whole entry): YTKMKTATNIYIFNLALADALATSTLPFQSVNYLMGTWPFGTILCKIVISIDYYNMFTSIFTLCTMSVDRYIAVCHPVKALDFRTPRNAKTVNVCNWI
Outline: (§2)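 Isolated tissue: single mouse vas deferens (delta) or myenteric plexus longitudinal muscle strips, 2–3 cm, from small intestine of male Hartley guinea pigs (mu), in organ baths with balanced salt solution, pH 7.5. Inhibition of electrically evoked contraction; IC50 (nM) from dose-response curves, mean ± SE of five or six separate assays.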

[5] = biological target: T1, Delta-type opioid receptor (Mus musculus, UniProt P32300); experiment: Antagonist activity at delta opioid receptor in electrically stimulated-mouse vas deferens; assay type: functional, tissue-based; conditions: read-out: pA2 (converted)
T1 sequence (P32300 whole entry): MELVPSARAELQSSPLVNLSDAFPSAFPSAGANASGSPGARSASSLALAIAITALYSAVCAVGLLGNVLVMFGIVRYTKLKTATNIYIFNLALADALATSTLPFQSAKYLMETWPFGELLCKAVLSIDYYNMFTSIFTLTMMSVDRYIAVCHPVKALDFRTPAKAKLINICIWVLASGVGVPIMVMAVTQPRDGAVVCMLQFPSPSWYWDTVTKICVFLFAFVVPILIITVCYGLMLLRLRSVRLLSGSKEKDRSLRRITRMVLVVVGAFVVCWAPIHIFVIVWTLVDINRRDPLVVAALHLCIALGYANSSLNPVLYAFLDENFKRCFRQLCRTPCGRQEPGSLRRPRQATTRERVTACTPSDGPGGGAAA
Outline: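 Mouse vas deferens in organ bath with physiological salt buffer, pH 7.5, electrically stimulated. Antagonism measured against the delta agonist deltorphin-II and expressed as pA2 derived by Schild plot.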

[6] = biological target: T1, Delta-type opioid receptor; experiment: Agonist activity at delta opioid receptor in mouse vas deferens assessed as inhibition of electrically evoked-contraction; assay type: functional, tissue-based; outline: as §2

Chain of Delta-type opioid receptor (Rattus norvegicus, UniProt P33533) (P33533 whole entry): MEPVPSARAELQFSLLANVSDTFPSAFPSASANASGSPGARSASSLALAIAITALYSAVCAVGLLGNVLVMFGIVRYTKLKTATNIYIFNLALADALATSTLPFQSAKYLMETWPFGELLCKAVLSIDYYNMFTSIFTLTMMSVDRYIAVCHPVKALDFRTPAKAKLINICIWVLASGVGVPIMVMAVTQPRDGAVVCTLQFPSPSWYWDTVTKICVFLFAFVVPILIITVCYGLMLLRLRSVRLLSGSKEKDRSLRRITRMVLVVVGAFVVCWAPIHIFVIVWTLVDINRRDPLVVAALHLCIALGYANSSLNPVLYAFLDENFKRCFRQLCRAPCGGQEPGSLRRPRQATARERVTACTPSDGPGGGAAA

SMILES	Ki [1] [nM]	Ki [2] [nM]	Ratio Ki [3]	IC50 [4] [nM]	Kb [5] [nM]	IC50 [6] [nM]
Cc1cc(O)cc(C)c1C[C@H](N)C(=O)N1Cc2ccccc2C[C@@H]1C(=O)NCCCC[C@H](NC(=O)c1ccc(F)cc1)C(=O)O	0.172	41.2	240	1920	5.62	
Cc1cc(O)cc(C)c1C[C@H](N)C(=O)N1Cc2ccccc2C[C@@H]1C(=O)N[C@@H](Cc1ccccc1)C(=O)N[C@@H](CCCCNC(=O)c1ccc(F)cc1)C(=O)O			53			
Cc1cc(O)cc(O)c1C[C@H](N)C(=O)N1Cc2ccccc2C[C@@H]1C(=O)N[C@@H](Cc1ccccc1)C(=O)N[C@@H](CCCCNC(=O)OCc1ccccc1)C(=O)O			145			
Cc1cc(O)cc(C)c1C[C@H](N)C(=O)N1Cc2ccccc2C[C@H]1C(=O)N[C@@H](Cc1ccccc1)C(=O)N[C@@H](CCCCNC(=O)OCc1ccccc1)C(=O)O (H-[Dmt][Tic]FK(Cbz)-OH)	0.019	2.75		> 10000		
Cc1cc(O)cc(C)c1C[C@H](N)C(=O)N1Cc2ccccc2C[C@H]1C(=O)N[C@@H](Cc1ccccc1)C(=O)N[C@@H](CCCCNC(=O)c1ccc(F)cc1)C(=O)O	0.248	13.2		50.6	0.355	5180
